Experiments:
CK2 holoenzyme = CK2 holoenzyme activity towards protein and peptide substrates; assay type: biochemical, human; conditions: results not shown
Method in brief: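 Recombinant human CK2α and CK2β expressed in E. coli; holoenzyme formed by pre-incubating CK2α with 10-fold molar excess of CK2β. Radiolabel incorporation was measured; at least three independent experiments were averaged.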

CK2α catalytic subunit = CK2α catalytic subunit (Homo sapiens, UniProt P68400); test: In vitro phosphorylation assay of CK2α with peptide substrate RRRADDSDDDDD; assay type: biochemical
Method in brief: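 Activity is expressed as % of no-peptide control, as the mean of at least three independent experiments. Full-length murine NBD1ΔF508 (389–673) tests were run at 350 μM ATP.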

Sequence of CK2α catalytic subunit (P68400 whole entry): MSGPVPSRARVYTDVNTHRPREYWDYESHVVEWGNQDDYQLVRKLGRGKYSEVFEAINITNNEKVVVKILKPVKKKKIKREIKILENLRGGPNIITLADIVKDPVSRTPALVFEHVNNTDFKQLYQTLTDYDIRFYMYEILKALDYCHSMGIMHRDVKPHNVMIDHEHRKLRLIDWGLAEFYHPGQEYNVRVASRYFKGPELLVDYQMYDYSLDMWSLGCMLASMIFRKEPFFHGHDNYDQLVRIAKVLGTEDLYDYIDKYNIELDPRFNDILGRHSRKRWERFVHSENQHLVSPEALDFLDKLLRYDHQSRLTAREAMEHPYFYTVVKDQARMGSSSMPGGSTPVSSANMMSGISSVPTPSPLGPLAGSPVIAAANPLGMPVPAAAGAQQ

B1: NBD1ΔF508: purified ΔF508 mutated recombinant murine NBD1 (nucleotide-binding domain 1 of CFTR; sequence 389–673) (protein)
chain: TTGIIMENVTAFWEEGFGELLEKVQQSNGDRKHSSDENNVSFSHLCLVGNPVLKNINLNIEKGEMLAITGSTGSGKTSLLMLILGELEASEGIIKHSGRVSFCSQFSWIMPGTIKENIIGVSYDEYRYKSVVKACQLQQDITKFAEQDNTVLGEGGVTLSGGQRARISLARAVYKDADLYLLDSPFGYLDVFTEEQVFESCVCKLMANKTRILVTSKMEHLRKADKILILHQGSSYFYGTFSELQSLRPDFSSKLMGYDTFDQFTEERRSSILTETLRRFSVDD
- effect on CK2 holoenzyme (CK2 holoenzyme): no appreciable effect
- effect on inhibition of CK2α by the ΔF508 peptide (CK2α catalytic subunit; 50 μM NBD1ΔF508, 350 μM ATP): abrogates the inhibitory efficacy of the ΔF508 peptide
- inhibition of CK2α by the full-length protein (CK2α catalytic subunit; concentration raised up to 20 μM, results not shown): no significant inhibition

— publication PMC3026963 (The Biochemical journal, 2010)
